Experiments:
Lck = Lck (Homo sapiens, UniProt P06239); assay: In vitro kinase assay, Lck; assay type: biochemical
[1] = tested on: Nef-dependent SFK activation; assay: Endogenous SFK activation in HIV-infected CEM-T4 cells; assay type: cell-based; details: 1.0 μM
Summary of the method: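 CEM-T4 cells (1 × 10^5) were infected with 50 pg p24 equivalents/ml wild-type HIV-1 NL4-3, ΔNef mutant or Nef chimeras in 10 ml, with test compound (1 μM) or DMSO carrier. Cells were lysed 8 days later and SFKs were immunoprecipitated with a pan-specific antibody. Immunoblots used an anti-pY418 activation-loop antibody. Lysates were blotted for Gag, Nef and actin (loading control). Uninfected cells were included.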

[2] = tested on: Nef-defective (ΔNef) HIV-1 NL4-3; assay: Nef-defective HIV-1 replication in CEM-T4 cells; assay type: cell-based
c-Src = c-Src (Homo sapiens, UniProt P12931); assay: In vitro kinase assay, c-Src; assay type: biochemical
c-Src, sequence (P12931 whole entry, species assumed): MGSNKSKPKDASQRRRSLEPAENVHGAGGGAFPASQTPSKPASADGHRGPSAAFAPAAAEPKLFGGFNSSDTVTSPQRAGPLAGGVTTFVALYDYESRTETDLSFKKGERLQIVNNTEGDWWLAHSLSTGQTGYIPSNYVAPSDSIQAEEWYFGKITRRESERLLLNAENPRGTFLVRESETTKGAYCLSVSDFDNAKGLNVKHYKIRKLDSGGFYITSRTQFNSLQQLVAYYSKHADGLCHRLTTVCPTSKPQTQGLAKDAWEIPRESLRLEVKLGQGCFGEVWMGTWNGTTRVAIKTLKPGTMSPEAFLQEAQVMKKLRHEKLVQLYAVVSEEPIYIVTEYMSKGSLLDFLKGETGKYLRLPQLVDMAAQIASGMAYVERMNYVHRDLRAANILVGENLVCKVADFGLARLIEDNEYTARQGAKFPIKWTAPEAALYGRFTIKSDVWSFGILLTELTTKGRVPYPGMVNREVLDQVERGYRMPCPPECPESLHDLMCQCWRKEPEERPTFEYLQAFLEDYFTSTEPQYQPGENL

Nef dimerization = Nef dimerization (Human immunodeficiency virus type 1 group M subtype B, UniProt P03407); assay: BiFC assay for Nef dimerization in 293T cells; assay type: cell-based, HIV-1; details: 1–6 μM, 48 h
Nef dimerization, sequence (P03407 whole entry): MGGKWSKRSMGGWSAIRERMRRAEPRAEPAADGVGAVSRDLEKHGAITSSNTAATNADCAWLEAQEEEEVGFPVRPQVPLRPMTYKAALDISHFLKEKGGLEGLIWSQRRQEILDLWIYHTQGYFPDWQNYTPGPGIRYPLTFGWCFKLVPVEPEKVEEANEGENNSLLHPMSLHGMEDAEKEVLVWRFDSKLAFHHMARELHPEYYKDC

SIV ΔB670 = assay: SIV infectivity in TZM-bl reporter cells; assay type: cell-based; details: Simian immunodeficiency virus, read-out: IC50, SIV infectivity
Summary of the method: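 TZM-bl reporter cells (2.5 × 10^4/well) were plated 8 h before infection to adhere. Test compound was pre-incubated with SIV ΔB670 for 4 h, then added to the cells (final 200 μl). After 48 h at 37 °C, cells were washed with PBS and lysed. Infectivity was read as luciferase luminescence.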

Lyn = Lyn (Homo sapiens, UniProt P07948); assay: In vitro kinase assay, Lyn; assay type: biochemical
Lyn, sequence (P07948 whole entry, species assumed): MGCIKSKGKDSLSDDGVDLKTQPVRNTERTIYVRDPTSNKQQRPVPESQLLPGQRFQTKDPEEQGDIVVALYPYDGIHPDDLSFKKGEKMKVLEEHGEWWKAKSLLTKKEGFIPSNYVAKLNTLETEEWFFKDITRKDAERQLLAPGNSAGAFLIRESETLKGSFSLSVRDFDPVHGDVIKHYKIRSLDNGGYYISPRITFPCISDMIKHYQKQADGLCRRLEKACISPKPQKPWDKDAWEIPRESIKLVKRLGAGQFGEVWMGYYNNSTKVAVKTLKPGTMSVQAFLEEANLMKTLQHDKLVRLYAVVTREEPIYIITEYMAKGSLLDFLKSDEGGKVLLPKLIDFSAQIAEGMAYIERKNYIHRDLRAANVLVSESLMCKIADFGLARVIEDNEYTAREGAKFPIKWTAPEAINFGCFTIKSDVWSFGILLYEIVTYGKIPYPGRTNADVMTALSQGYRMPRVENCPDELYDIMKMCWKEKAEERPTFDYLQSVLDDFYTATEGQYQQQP

[3] = tested on: HIV-1 Nef Asn126 mutants (Ala, Leu, Gln); assay: Surface plasmon resonance, Nef Asn126 mutants; assay type: binding; details: SPR, B9 10 μM
HIV-1 NL4-3 = assay: HIV-1 infectivity in TZM-bl reporter cells; assay type: cell-based; details: luciferase 48 h
SIV quasispecies ΔB670 = assay: SIV replication in CEM-174 cells; assay type: cell-based; details: Simian immunodeficiency virus, CEM174, 120 h, read-out: IC50, SIV replication
Summary of the method: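 CEM-174 cells received test compound in DMSO over a range of concentrations, 1 h before infection with the pathogenic SIV quasispecies ΔB670. Replication was measured 5 d later as p27 Gag protein by ELISA.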

Lck, sequence (P06239 whole entry, species assumed): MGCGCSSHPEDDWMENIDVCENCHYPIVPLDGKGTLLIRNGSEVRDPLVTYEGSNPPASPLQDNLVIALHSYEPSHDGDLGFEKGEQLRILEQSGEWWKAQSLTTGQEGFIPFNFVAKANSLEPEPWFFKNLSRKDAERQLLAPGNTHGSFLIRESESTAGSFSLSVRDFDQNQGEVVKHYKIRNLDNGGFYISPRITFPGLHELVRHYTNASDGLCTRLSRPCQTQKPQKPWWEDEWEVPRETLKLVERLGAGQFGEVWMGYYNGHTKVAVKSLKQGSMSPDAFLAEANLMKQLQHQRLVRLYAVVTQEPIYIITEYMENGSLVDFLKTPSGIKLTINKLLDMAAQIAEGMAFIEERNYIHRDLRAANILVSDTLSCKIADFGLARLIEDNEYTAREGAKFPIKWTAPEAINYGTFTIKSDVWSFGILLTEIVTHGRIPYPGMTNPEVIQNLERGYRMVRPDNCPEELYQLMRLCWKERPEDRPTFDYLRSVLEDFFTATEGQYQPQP

NC(=S)n1nc(-c2ccc([N+](=O)[O-])cc2)c(/N=N/c2cccc(Cl)c2)c1O [B9, (E)-4-((3-chlorophenyl)diazenyl)-5-hydroxy-3-(4-nitrophenyl)-1H-pyrazole-1-carbothioamide]
IC50 (Lck): > 20 µM | Nef-dependent SFK activation (pY418) [1]: completely inhibited | Effect on Nef-defective HIV replication (chimera experiment) ([2]; 0.3 and 1.0 μM, 10 days): no effect | Effect on replication of Nef-defective HIV-1 ([2]; highest concentration tested 3.0 μM): unaffected | IC50 (c-Src): > 20 µM | Nef BiFC signal (Nef dimerization) (Nef dimerization): concentration-dependent loss | IC50 (SIV ΔB670): ~3000 nM | IC50 (Lyn): > 20 µM | Binding to Nef Asn126 mutants [3]: none of these mutants demonstrated detectable binding | Nef-mediated enhancement of HIV-1 infectivity (HIV-1 NL4-3): inhibited Nef-mediated enhancement of HIV-1 infectivity in a concentration-dependent manner | IC50 (SIV quasispecies ΔB670): ~1000 nM

Reference: paper PMC3559019 (Chemistry & biology, 2013)
